Assay outcomes deposited in PubChem by several laboratories.
PvdQ inh – blocks Pseudomonas aeruginosa PvdQ acylase activity. purified PvdQ acylase, fluorescence plate reader. inhibition, % at 10 µM. 0.063% of 340,000 active; in the data active = inhibition above about 30%, passing the limit was not always enough;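 also: 0% = vehicle neutral wells and 100% = reference inhibitor wells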
IMP-1 inh – blocks Pseudomonas aeruginosa IMP-1 metallo-beta-lactamase; purified IMP-1, nitrocefin hydrolysis, epi-absorbance fluorescence; inhibition, % at 5.6 µM; 0.45% of 290,000 active; AID 1556;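 active = inhibition above the mean plus 3 SD of all compounds in the same screening run, cut at about 4.5% in these data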;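 also: 0% = IMP-1 with DMSO and 100% = DMSO wells lacking enzyme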
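Assay system: purified IMP-1; Quantity: IMP-1 0.2 nM before substrate addition; Medium: HEPES buffer pH 7.1 with ZnSO4 and Brij 35; Incubation: 15 min enzyme–compound preincubation, then 25 min nitrocefin reaction, 25 °C; Signal: fluorescence quenching readout, ex 480/em 530 nm; Controls: DMSO with and without IMP-1; Repeats: singlicate testing.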
HKDC1 inh – HKDC1 (human) hexokinase inhibition. Q2TB90. recombinant HKDC1, G6PDH/diaphorase resazurin coupled fluorescence. inhibition, % at 20 µM. 0.16% of 340,000 active. AID 493160;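 active = inhibition above about 35% when tested at 20 µM, limit read from the data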;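 also: plate controls were DMSO wells with enzyme for no effect and DMSO wells lacking enzyme for full effect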
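Material: recombinant HKDC1 hexokinase; Amount: HKDC1 at 5 µg/mL; Medium: Tris pH 8.0 buffer with MgCl2, Tween-20, BSA, BME; Schedule: 90 min reaction incubation at room temperature, dark; Technique: coupled resazurin fluorescence, excitation 525 nm, emission 613 nm.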
beta cell repl – inducers of beta-cell replication in MIN6 cells; MIN6 cells proliferation, ATPlite luminescence, 48 h; cells starved in 0.2% serum; 100% = growth in 10% serum; proliferation, % at 10 µM; 0.29% of 330,000 active; AID 2380;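 active = compounds whose signal lies at least 3.5 SD above the mean of all wells on their plate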;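 also: 0% = DMSO-treated cells in low-serum medium and 100% = 10% serum control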
VIM-2 inh – inhibitors of Pseudomonas aeruginosa VIM-2 metallo-beta-lactamase | purified VIM-2, nitrocefin hydrolysis, epi-absorbance fluorescence | inhibition, % at 5.6 µM | 0.89% of 290,000 active | AID 1527;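 active = inhibition above the mean of all tested compounds plus 3 SD, cutoff set per screening run, cut at about 7.5% in these data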;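 also: red hydrolysis product quenches plate fluorescence so inhibitors raise well fluorescence; 0% = enzyme with DMSO and 100% = DMSO without enzyme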
ATG4B inhibitor – ATG4B (human) cysteine protease inhibition; 0.51% of 340,000 active; inhibition, % at 8.33 µM; ATG4B cleavage of LC3-PLA2, NBD-HPC fluorescence, 1 h; AID 504462; in the data active = inhibition above about 40%
Target sequence (Q9Y4P1 whole entry, looked up): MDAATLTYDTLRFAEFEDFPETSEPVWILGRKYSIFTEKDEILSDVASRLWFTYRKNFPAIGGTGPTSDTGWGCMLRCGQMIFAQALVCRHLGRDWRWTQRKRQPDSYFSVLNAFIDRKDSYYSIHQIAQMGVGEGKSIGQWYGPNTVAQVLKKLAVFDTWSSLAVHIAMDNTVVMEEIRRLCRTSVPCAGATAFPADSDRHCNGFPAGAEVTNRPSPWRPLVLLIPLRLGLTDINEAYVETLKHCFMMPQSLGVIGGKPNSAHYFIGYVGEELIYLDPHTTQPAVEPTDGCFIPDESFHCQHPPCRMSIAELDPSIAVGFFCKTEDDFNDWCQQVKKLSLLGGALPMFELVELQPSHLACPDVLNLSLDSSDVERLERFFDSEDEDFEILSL
ATG4B conf – ATG4B (human) inhibition, single-dose confirmed. shares compounds with ATG4B inhibitor. ATG4B protease fluorescent substrate cleavage assay. inhibition, % at 8.33 µM. 92% of 320 active. AID 504757; in the data active = inhibition above about 39%
PLA2 counter – counter-screen for ATG4B inhibitors: human phospholipase A2; inhibition, % at 8.33 µM; AID 588402; purified PLA2, NBD-C6-HPC fluorescence, 45 min; 66% of 1,600 active; shares compounds with ATG4B inhibitor; in the data active = inhibition above about 50%
Target sequence (P04054 whole entry, looked up): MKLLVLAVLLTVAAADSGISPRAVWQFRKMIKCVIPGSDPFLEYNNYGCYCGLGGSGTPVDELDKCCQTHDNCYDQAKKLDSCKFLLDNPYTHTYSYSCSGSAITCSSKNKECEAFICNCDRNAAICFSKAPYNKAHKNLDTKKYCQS
An asterisk follows results filed as active; x = no result shown. Most compounds without a hit are left out; they make up all but 2% or so of the library.

SMILES | PvdQ inh | IMP-1 inh | HKDC1 inh | beta cell repl | VIM-2 inh | ATG4B inhibitor | PLA2 counter | others
C/C=C1\COC(C(=O)NCCCN2CCCC2=O)(C(F)(F)F)C=C1C=C(C)C (stereo not drawn) | -2 | x | -2 | 6 | x | 10 | x
CN(CC(=O)Nc1cccc(S(=O)(=O)N(C)C)c1)Cc1ccccc1 | -14 | -2 | 6 | -1 | 1 | -3 | x
O=C(NC[C@@H]1CC[C@@H](Cc2ccc(-c3ccccc3)cc2)O1)Nc1ccc(Br)cc1 | -10 | x | 10 | x | x | 42* | 86*
O=C(Nc1ccc(S(=O)(=O)NC2=NCCCCC2)cc1)C1COc2ccccc2O1 (stereo not drawn) | -10 | -2 | 1 | -2 | 0 | -7 | x
CC(C)c1cc(NCCN2CCOCC2)n2c(nc3ccccc32)c1C#N | -12 | x | -3 | x | x | -1 | x
COc1cc(C=NNc2ccc(S(=O)(=O)Nc3ccccc3C(=O)O)cc2[N+](=O)[O-])ccc1O | 0 | x | 4 | 0 | x | 46* | 63*
O=C(CCc1cccc(Cl)c1)N1CCCC(Nc2ccccc2)C1 (stereo not drawn) | -15 | 0 | 4 | -6 | -2 | 48* | 50
N=C1/C(=C\c2ccc(OC(=O)c3ccccc3)cc2)C(=O)N=C2SC(N3CCOCC3)=NN12 | 6 | 1 | 11 | -4 | -3 | 57* | 76*
CCOC(=O)C1=C(c2ccccc2)NC(SCC(=O)Nc2ccccc2C)=C(C#N)C1c1ccco1 (stereo not drawn) | -8 | -2 | 15 | -4 | -3 | 66* | 72*
O=C(/C=C\c1ccccc1OC(=O)c1ccccc1F)c1cc2ccccc2o1 | 2 | -3 | 26 | 0 | -3 | 45* | 51*
N#C/C(=C\c1ccc(-c2ccccc2[N+](=O)[O-])o1)C(=O)Nc1nc(-c2cccs2)cs1 | 10 | -2 | 3 | 0 | -1 | 67* | 76*
CCN1CCN(c2c(Cl)cccc2NC(=O)c2ccc3c(c2)OCCO3)CC1 | -16 | -2 | 0 | -3 | -1 | 65* | 67*
Cc1ccc(O)c(-c2cc(-c3ccccc3C)[nH]n2)c1 | 4 | -7 | -3 | -3 | -3 | 55* | 62*
Cc1c(Cl)c([N+](=O)[O-])nn1CCCC(=O)N(Cc1ccccc1)Cc1ccccc1 | 6 | -1 | -2 | -4 | -1 | 52* | 60*
CCCCCCCCCCCCCCC(O)C[N+](C)(CCO)CCO (stereo not drawn) | -5 | x | 5 | x | x | 43* | 42 | ATG4B conf=64*
CC(=O)Cn1cnc2c(cnn2-c2ccc(C)c(C)c2)c1=O | -17 | -1 | -3 | -2 | 2 | -2 | x
CCc1ccc(/C=C/c2c[nH]c3ccccc23)[n+](CC)c1 | -8 | -1 | -2 | -6 | -3 | -1 | x
Nc1nnc(Cc2ccc(Cl)cc2Cl)s1 | -6 | 0 | -3 | -2 | -1 | 71* | 76*
Cc1cccc(C)c1-n1cccc1/C=C1/C(=N)N2C(=NC1=O)SN=C2S(C)(=O)=O | -13 | -2 | 2 | 0 | -2 | 89* | 90*
CCOC(=O)CSc1ncnc2c1sc1nc(N3CCOCC3)c3c(c12)CCCC3 | -14 | 2 | 0 | -4 | 0 | -10 | x
O=C(CSc1nc2ccc(Cl)cc2[nH]1)NCCc1ccc(Cl)cc1 | -21 | -3 | 9 | -3 | -3 | 46* | 50*
O=C(Oc1c(-c2ccccc2)c(=O)n2c3c(cccc13)CC2)c1ccc(F)cc1 | -18 | -2 | 7 | -3 | -1 | 66* | 45 | ATG4B conf=62*
COc1ccc(-c2nc(CS(=O)(=O)CC(=O)NCc3ccccc3Br)c(C)o2)cc1 | -9 | -2 | 3 | 0 | -1 | 84* | 92*
Cc1nc(N2CCN(C(=O)c3cccs3)CC2)c2c3c(sc2n1)CCCC3 | 4 | -3 | 5 | -3 | 1 | 78* | 86*
O=C(Nc1cccc(-n2cnnn2)c1)c1ccc(OC(F)(F)F)cc1 | -14 | -3 | -4 | 1 | -2 | -8 | x
SMILES | PvdQ inh | IMP-1 inh | HKDC1 inh | beta cell repl | VIM-2 inh | ATG4B inhibitor | PLA2 counter | others
Cc1sc2nc(C3CC3)nc(N3CCN(C(=O)c4ccc(Cl)cc4)CC3)c2c1C | -21 | -2 | 4 | -3 | -1 | 50* | 69*
CCCCNc1nc(N)nc(-c2cc(Cl)ccc2O)n1 | -8 | -2 | 12 | -4 | -3 | 46* | 50*
Cc1cccc(N2CCN(C(=O)C3CCN(c4ncnc5c4nc4n5CCCCC4)CC3)CC2C)c1 (stereo not drawn) | -5 | -1 | 5 | -5 | 0 | 47* | 40 | ATG4B conf=63*
COc1ccc(C(=O)c2coc(-c3ccccc3C(=O)O)c2C(=O)O)cc1 | -7 | -1 | 9 | 1 | 0 | 4 | x
O=C1/C(=C/c2cccc([N+](=O)[O-])c2)CCc2ccccc21 | 4 | -3 | 20 | -5 | -4 | 15 | x
CCCNC(=O)Nc1cc(OC)c(OC)cc1Cc1nccc2cc(OC)c(OC)cc12 | 10 | 0 | 0 | -2 | 0 | -3 | x
Cc1cnc(C(=O)OCC(=O)c2c(N)n(CC(C)C)c(=O)n(C)c2=O)cn1 | -4 | x | -10 | -2 | x | 3 | x
Cc1nc([N+](=O)[O-])c(Br)n1CC(=O)c1ccc(Cl)cc1 | -4 | -4 | 22 | -4 | -2 | 7 | x
O=C1c2ccccc2N2C(=O)c3ccccc3[C@H]2N1c1ccccc1 | 1 | -3 | -5 | 2 | -2 | 55* | 61*
CCn1c(=O)n(CC)c2cc(NC(=O)C(C)c3ccccc3)c(Br)cc21 (stereo not drawn) | -19 | -4 | -6 | 1 | 1 | -3 | x
C=CCOc1ccccc1CN1CCCCCC1 | -10 | -1 | 2 | 2 | -1 | -1 | x
CCc1ccccc1NC(=S)/N=C(\N)Nc1nc(C)c2cc(C)ccc2n1 | 11 | -4 | -2 | -3 | -1 | 80* | 82*
O=C(c1ccc(Cl)cc1)N1CCCC(C(=O)N2CCN(c3ccccc3)CC2)C1 (stereo not drawn) | x | 0 | -1 | -2 | 1 | -19 | x
O=C(O)CN1C(=O)/C(=C\c2cc([N+](=O)[O-])ccc2OCc2ccccc2Cl)SC1=S | -7 | 1 | 13 | -4 | 2 | 75* | 60*
CCOc1ccccc1CN1CCC(n2nccc2NC(=O)C2CCCC2)CC1 | -5 | -5 | -6 | 8 | -4 | 4 | x
